Bioassay records from PubChem.
ERAP1 HTS inh – blocks human ERAP1 aminopeptidase activity; Q9NZ08; recombinant ERAP1, Leu-AMC fluorescence, 60 min; inhibition, % at 10.7 µM; 340,000 compounds, 0.15% hits; AID 652197;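 active means mean replicate inhibition of at least 30%, or all replicates individually reaching that 30% level; inactive means mean below 30% and not every replicate reaching it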
Target sequence (Q9NZ08 whole entry, looked up): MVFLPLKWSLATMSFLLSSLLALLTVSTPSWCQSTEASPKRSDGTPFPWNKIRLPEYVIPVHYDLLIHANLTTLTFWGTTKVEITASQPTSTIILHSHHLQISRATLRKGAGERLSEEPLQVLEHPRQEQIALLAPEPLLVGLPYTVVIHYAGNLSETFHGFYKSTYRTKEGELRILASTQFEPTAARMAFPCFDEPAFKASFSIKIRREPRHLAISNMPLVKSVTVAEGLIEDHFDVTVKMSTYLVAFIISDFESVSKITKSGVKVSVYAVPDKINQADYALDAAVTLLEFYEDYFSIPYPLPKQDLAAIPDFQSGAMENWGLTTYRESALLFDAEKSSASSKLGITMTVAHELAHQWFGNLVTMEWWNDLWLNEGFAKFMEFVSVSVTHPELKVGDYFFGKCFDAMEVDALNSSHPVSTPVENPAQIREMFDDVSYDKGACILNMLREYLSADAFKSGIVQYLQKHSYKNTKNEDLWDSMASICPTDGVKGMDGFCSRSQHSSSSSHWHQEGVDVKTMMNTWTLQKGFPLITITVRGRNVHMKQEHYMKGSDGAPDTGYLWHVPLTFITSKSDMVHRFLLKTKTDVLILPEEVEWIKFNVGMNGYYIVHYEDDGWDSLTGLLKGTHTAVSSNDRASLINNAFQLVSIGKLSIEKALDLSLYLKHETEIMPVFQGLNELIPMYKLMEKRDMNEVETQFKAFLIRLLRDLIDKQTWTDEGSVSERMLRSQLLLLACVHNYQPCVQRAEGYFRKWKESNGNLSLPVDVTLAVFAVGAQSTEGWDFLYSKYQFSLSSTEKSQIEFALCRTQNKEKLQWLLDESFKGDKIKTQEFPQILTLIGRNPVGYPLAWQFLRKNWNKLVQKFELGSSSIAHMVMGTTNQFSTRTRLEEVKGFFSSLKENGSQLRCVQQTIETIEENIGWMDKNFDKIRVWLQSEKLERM
Cneo AK release – Cryptococcus neoformans lysis via adenylate kinase release. C. neoformans lysis, adenylate kinase release luminescence, 4 h; normalised: neutral wells 0, clomiphene wells 100. lysis activity, % at 15 µM. 360,000 compounds, 0.2% hits;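 active means mean lysis activity across replicates of at least 80%, whatever share of replicates individually reach that level; inactive means mean lysis activity below 80%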
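Schedule: static 4 h at 37 °C with compound, 1 h detection; system: C. neoformans cells; benchmarks: Clomiphene as positive control; buffer or medium: fresh YPD medium; measure: luminescence rise reflecting yeast cell lysis; measured by: luminescent adenylate kinase detection reagent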
HIV Env fusion – inhibitors of HIV Env-mediated cell fusion; HeLa-JRFL Env/CEM21 cell fusion, luciferase; inhibition, % at 12.3 µM; 360,000 compounds, 1.1% hits; AID 651610;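 active means mean replicate inhibition score of at least 50 and every replicate individually at or above 50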
Wnt act – Wnt/beta-catenin pathway activation | Wnt/beta-catenin reporter cell assay, activator, plate reader | activation, % at 9.35 µM | 300,000 compounds, 1.2% hits | AID 743398; in the data active means activation above about 30%, passing the limit was not always enough
esBAF inh – inhibitors of esBAF chromatin remodeling in mouse ES cells; reporter increase, % at 12.5 µM; 350,000 compounds, 2% hits; AID 602393; Bmi1-luciferase knock-in reporter, 24 h; 100% = twice the neutral-well signal; in the data active means activation above about 40%;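 further: a rise in the Bmi1 reporter signal indicates esBAF inhibition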
MITF act – activators of MITF-driven TRPM1 promoter activity in SK-MEL-5 cells; SK-MEL-5 TRPM1-promoter luciferase, 24 h; % of positive control, neutral wells = 0; 300,000 compounds, 0.75% hits; activation, % at 12.5 µM; AID 588334;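 active means mean activation of at least 80% with every replicate also reaching 80%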
Numbers stand for hits; [ ] = remark or other dose. In the library only some 3.5% were active in any assay of this set; here they are far more common.

For COc1ccccc1-c1cn(CC[C@H]2CC[C@@H](NC(=O)C3CC3)[C@H](CO)O2)nn1 the results were ERAP1 HTS inh inactive, Cneo AK release inactive, HIV Env fusion inactive and esBAF inh inactive.
For O=S(=O)(c1ccc2c(c1)C(=NO)c1cc(S(=O)(=O)N3CCCCC3)ccc1-2)N1CCCCC1 the results were Cneo AK release inactive, HIV Env fusion 125.5, Wnt act inactive and esBAF inh inactive.
COCc1nc2oc3ccccc3c(=O)c2cc1C(=O)OC was read as ERAP1 HTS inh inactive, Cneo AK release inactive, HIV Env fusion inactive, Wnt act inactive, esBAF inh 48 and MITF act 88.
For COc1ccc(NC(=S)N/C(=N/S(=O)(=O)c2ccc(C)cc2)c2ccccc2)cc1 the results were ERAP1 HTS inh inactive, Cneo AK release inactive, HIV Env fusion inactive, Wnt act inactive, esBAF inh 59 and MITF act inactive.
Screening CC(O)(c1ccccc1)c1nc(-c2ccc(Cl)cc2)cs1 (centres undefined) returned ERAP1 HTS inh inactive, Cneo AK release inactive, HIV Env fusion inactive, Wnt act inactive and esBAF inh inactive.
Screening O=C(C[C@@H]1CC[C@@H]2[C@H](COC[C@H](O)CN2Cc2cccc(Cl)c2)O1)Nc1nccs1 returned ERAP1 HTS inh inactive, Cneo AK release inactive, HIV Env fusion inactive and esBAF inh inactive.
Screening Cc1ccc(OCCn2nc3ccccc3n2)c(C)c1 returned Cneo AK release inactive, HIV Env fusion inactive, Wnt act inactive and esBAF inh 55.
Screening COC(=O)C(CC(C)C)N(Cc1cc(OC)cc(OC)c1)S(=O)(=O)c1ccccc1Br (centres undefined) returned ERAP1 HTS inh inactive, Cneo AK release inactive, HIV Env fusion 58.5, Wnt act inactive, esBAF inh inactive and MITF act inactive.
`N#C[C@@H]1[C@@H](c2ccccc2-c2ccccc2)[C@@H](CO)N1C(=O)NC1CCCCC1` gave ERAP1 HTS inh inactive.
Screening CC(C)NC(=O)N(C)C[C@H]1OCc2cn(nn2)CCCC(=O)N([C@@H](C)CO)C[C@@H]1C returned ERAP1 HTS inh inactive, Cneo AK release inactive, HIV Env fusion inactive and esBAF inh inactive.
For N=C1N(/N=C/c2ccccc2)C(=Nc2ccccc2)C(=S)N1c1ccccc1 the results were Cneo AK release inactive, HIV Env fusion inactive and esBAF inh 60.
CCC(NC(=O)c1cc(COc2ccc(OC)cc2Cl)on1)c1ccncc1 (centres undefined) was read as ERAP1 HTS inh inactive, Cneo AK release inactive, HIV Env fusion inactive, Wnt act inactive, esBAF inh 47 and MITF act inactive.
For CC(=O)N(C)C[C@@H]1Oc2ncc(-c3ccc(F)cc3)cc2C(=O)N([C@H](C)CO)C[C@H]1C the results were ERAP1 HTS inh inactive, Cneo AK release inactive, HIV Env fusion inactive and esBAF inh inactive.
CC(=O)c1cccc(-c2ccc3c(c2)C(C)(Cc2ccccc2C#N)C(=O)N3)c1 (centres undefined) was read as ERAP1 HTS inh inactive, Cneo AK release inactive, HIV Env fusion inactive, Wnt act inactive and esBAF inh inactive.
For C[C@@H](O)C#Cc1cnc2c(c1)C(=O)N([C@@H](C)CO)C[C@H](C)[C@H](CN(C)C(=O)Nc1ccc(C(F)(F)F)cc1)O2 the results were Cneo AK release inactive, HIV Env fusion inactive and esBAF inh inactive.
`O=C(C[C@@H]1CC[C@H]2[C@@H](COC[C@H](O)CN2Cc2ccc(Oc3ccccc3)cc2)O1)Nc1nccs1` gave ERAP1 HTS inh inactive, Cneo AK release 88.1, HIV Env fusion inactive and esBAF inh inactive.
Screening CCN(C[C@H]1N[C@@](CC)(C(=O)OC)[C@H]2C(=O)N(Cc3ccccc3)C(=O)[C@@H]12)C(=O)Nc1ccc(C)cc1 returned Cneo AK release inactive, HIV Env fusion 56, Wnt act inactive, esBAF inh inactive and MITF act inactive.
Screening CN1c2ccc(C#Cc3cccnc3)cc2[C@H]2[C@H](CCN2C(=O)C2CCOCC2)[C@@H]1CO returned ERAP1 HTS inh inactive, Cneo AK release inactive and esBAF inh inactive.
Screening CC(O)CN=c1cc(-c2ccccc2)oc2ccc(Cl)cc12 (centres undefined) returned ERAP1 HTS inh inactive, Cneo AK release inactive, esBAF inh inactive and MITF act inconclusive.
For O=C(CNC(=O)c1ccc(Cl)cc1)c1ccc(Cl)cc1 the results were ERAP1 HTS inh inactive, Cneo AK release inactive, HIV Env fusion inactive, Wnt act inactive, esBAF inh inactive and MITF act inactive.
For COc1ccc(NC(=O)COC(=O)CN2C(=O)C3CC=CCC3C2=O)c([N+](=O)[O-])c1 (centres undefined) the results were ERAP1 HTS inh inactive, Cneo AK release inactive, HIV Env fusion inactive, Wnt act 40, esBAF inh inactive and MITF act inactive.
`CCCCCCc1ccc(OC(=O)c2ccncc2)cc1` gave ERAP1 HTS inh inactive, Cneo AK release inactive, HIV Env fusion inactive, Wnt act inactive, esBAF inh inactive and MITF act inactive.
For CO[C@H]1CC[C@@H]2CCOc3c(C#N)cccc3C(=O)N(C)[C@H](C)C(=O)N(C)C[C@H]1O2 the results were ERAP1 HTS inh inactive, Cneo AK release inactive, HIV Env fusion inactive and esBAF inh inactive.
Screening O=C1c2ccccc2C(O)N1c1ccccc1 (centres undefined) returned ERAP1 HTS inh inactive, Cneo AK release inactive, HIV Env fusion inactive, Wnt act inactive, esBAF inh inactive and MITF act inactive.
For CC1CC(C)CN(C(=O)CCNS(=O)(=O)c2cccs2)C1 (centres undefined) the results were ERAP1 HTS inh inactive, Cneo AK release inactive, Wnt act inactive and MITF act inactive.
Screening N/C(=N\N=C\c1ccc(Br)o1)c1nonc1N returned ERAP1 HTS inh inactive, HIV Env fusion inactive, Wnt act inactive and MITF act 118.
Screening O=c1c(O)cccc2cc(O)c(O)c(O)c12 returned ERAP1 HTS inh inactive, Cneo AK release inactive, HIV Env fusion 56.1, Wnt act inactive, esBAF inh inactive and MITF act inactive.
`Nc1nc(-c2ccc(NC(=O)c3ccco3)cc2)cs1` gave ERAP1 HTS inh inactive, Cneo AK release inactive, HIV Env fusion inactive, Wnt act 42, esBAF inh inactive and MITF act inactive.
Screening O=C(NC(=S)NCCO)c1sc2ccccc2c1Cl returned Cneo AK release inactive, HIV Env fusion inactive, Wnt act 42, esBAF inh 53 and MITF act inactive.
C[C@H](CO)N1C[C@H](C)[C@@H](CN(C)C(=O)NC2CCCCC2)Oc2ccc(NC(=O)C3CC3)cc2CC1=O was read as ERAP1 HTS inh inactive, Cneo AK release inactive, HIV Env fusion inactive and esBAF inh inactive.
Screening COc1ccc(C(=O)O/N=C(\N)c2ccc(OC)c(OC)c2)cc1 returned ERAP1 HTS inh inactive, Cneo AK release inactive, HIV Env fusion inactive, Wnt act inactive, esBAF inh inactive and MITF act 102.
`c1cncc(CSc2ccc(-c3cccs3)nn2)c1` gave ERAP1 HTS inh inactive, Cneo AK release inactive, HIV Env fusion inactive, Wnt act inactive, esBAF inh 56 and MITF act inactive.
